The list is not random: actives were taken first. Their share in the collection is about 2.5%.
NTR1 agonist: activates human neurotensin receptor 1; P30989; NTR1-U2OS beta-arrestin-GFP spot imaging, agonist mode; activation, % at 20 µM; 0.17% of 330,000 active; AID 493036;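 active = activation at or above 40% of the spot to cytoplasm intensity ratio, with at least 20 cells analyzed; inconclusive = wells under 20 cells, flagged as cytotoxic or low count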;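 note: 0% = DMSO without peptide and 100% = 100 nM NTR1 peptide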
Target sequence (P30989 whole entry, looked up): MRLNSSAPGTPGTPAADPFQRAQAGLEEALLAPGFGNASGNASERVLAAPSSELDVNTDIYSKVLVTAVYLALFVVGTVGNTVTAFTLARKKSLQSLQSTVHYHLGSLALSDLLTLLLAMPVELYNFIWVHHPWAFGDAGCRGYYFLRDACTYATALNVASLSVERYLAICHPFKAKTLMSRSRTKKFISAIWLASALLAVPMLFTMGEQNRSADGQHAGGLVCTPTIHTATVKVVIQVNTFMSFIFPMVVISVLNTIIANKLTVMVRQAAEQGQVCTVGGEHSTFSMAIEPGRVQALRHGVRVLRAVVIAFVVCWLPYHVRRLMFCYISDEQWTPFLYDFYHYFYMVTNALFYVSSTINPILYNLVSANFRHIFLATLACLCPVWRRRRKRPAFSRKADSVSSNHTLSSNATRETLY
Granule exo inh: lytic granule exocytosis inhibition. TALL-104 LAMP-1 surface exposure, flow cytometry; cells stimulated with thapsigargin and PMA. inhibition, % at 10 µM. 0.66% of 360,000 active. AID 651702;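 active = inhibition above about 55%, limit read from the data; inconclusive = no clear call, values can overlap the other calls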
MC4R antag cAMP: antagonists of human melanocortin 4 receptor (MC4R) | MC4R-expressing cells, MTII-stimulated cAMP, LANCE TR-FRET | inhibition, % at 6.5 µM | 0.48% of 360,000 active;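 active = inhibition above its plate's cutoff, the mean of tested wells on that plate plus 3 SD, cut at about 29% in these data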;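 note: 0% = Melanotan II alone and 100% = Melanotan II plus saturating MCL0020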
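Assay system: U2OS-MC4R stable cell line; Also added: Melanotan II; Technique: Eu-cAMP/anti-cAMP TR-FRET, emission 671 nm; Times: 30-min compound, 1-h challenge, 1-h detection, room temperature.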
A1 inh: inhibitors of the anti-apoptotic protein A1, read as caspase activation | 0.066% of 330,000 active | caspase activation, % (test concentration not listed) | MEF A1-2A-BIM cells, Caspase-Glo 3/7 luminescence, 3 h; percent of clofoctol response, vehicle zero;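 active = over half of replicate activation scores above 10%, or exactly half above 10 with the replicate mean above 10; inconclusive = replicate mean below 10 yet half the replicates above 10; inactive = over half of replicates below 10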
MC4R ag barr: human MC4R agonism via beta-arrestin; U2OS MC4R beta-arrestin complementation, luminescence; percent of melanotan II response, DMSO zero; activation, % at 8.9 µM; 0.98% of 360,000 active; AID 540308;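 active = activation above a per-plate cutoff, the mean activation of sample wells on that plate plus 3 SD, cut at about 8% in these data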
HGIII-sPLA2 inh: Inhibits HGIII-sPLA2 liposome hydrolysis, primary screen | Q9NZ20 | QFRET BODIPY PC-A2 liposome hydrolysis, fluorescence | inhibition, % at 12.2 µM | 0.56% of 370,000 active;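 active = inhibition above mean plus 3 SD of compounds lying within the high and low control bounds, cut at about 19% in these data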;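 note: 0% = median of test compound wells and 100% = no enzyme DMSO wells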
MC4R barr conf: human MC4R beta-arrestin agonism confirmation; activation, % at 8.9 µM; U2OS MC4R beta-arrestin recruitment, luminescence; scaled DMSO 0%, Melanotan II 100%; AID 602192; 31% of 2,400 active; shares compounds with MC4R ag barr;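 active = mean activation across replicates above the hit cutoff set in the earlier primary screen, cut at about 8% in these data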
MOR-DOR barr ag: activates mu-delta opioid heterodimer, MC4R agonist counter-screen; 5.8% of 2,400 active; AID 602194; shares compounds with MC4R ag barr; U2OS PathHunter beta-arrestin, beta-gal luminescence; percent of deltorphin B response, DMSO zero; activation, % at 9.2 µM;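 active = mean activation across replicates exceeds the hit threshold derived in the earlier primary screen, cut at about 18% in these data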;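 note: 100% = deltorphin B at 0.9 µM final and 0% = DMSO alone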
Starred values were filed as active, the others as inactive; ? = inconclusive; . = not tested or not shown; ! = not confirmed by another sample.

SMILES | NTR1 agonist | Granule exo inh | MC4R antag cAMP | A1 inh | MC4R ag barr | HGIII-sPLA2 inh | MC4R barr conf | MOR-DOR barr ag
O=C(C[n+]1cc(-c2ccccc2)n2c1CCCCC2)c1ccc(Cl)cc1 | 0 | -3 | 3 | 0 | -3 | -49 | . | .
CCN1CCN(Cc2ccc(NC(=O)c3cc(NC(=O)c4cncc(-c5ccc(C#N)cc5)c4)cc(OC)c3)cc2C(F)(F)F)CC1 | 12 | -6 | 3 | 1 | 13*! | -20 | 20* | 13
COc1cc(C2CC(=O)Oc3c2c(=O)n(C)c2ccccc32)ccc1O (stereo unspecified) | 1 | -2 | 21 | 1 | -2 | -3 | . | .
O=C(O)CC(Sc1ccc(Cl)cc1)C(=O)Nc1ccccc1 (stereo unspecified) | . | . | . | . | . | -3 | . | .
COC(=O)Cc1c([C@H](C)[C@@H](OC)c2ccccc2Br)nnn1Cc1ccccc1 | . | . | . | . | . | -6 | . | .
CCOC(=O)N1CCC(NC(=O)C2CCN(Cc3nc(-c4ccc(CC)cc4)oc3C)CC2)CC1 | . | 2 | 6 | . | 0 | 11 | . | .
COc1ccccc1NC(=O)Nc1cc(C(C)C)ccc1C | -2 | -25 | -4 | . | 19* | -2 | -1 | 8
Cc1ccc(Oc2nnc(-c3ccccc3)cc2C#N)cc1 | 5 | 1 | 6 | 0 | 27* | -1 | 5 | 9
CNC(=S)N/N=C/c1c(C)nn(-c2cccc(Cl)c2)c1Cl | 3 | 3 | -1 | 2 | 22* | 2 | 3 | 5
C[C@H](CO)N1C[C@H](C)[C@H](CN(C)C(=O)Nc2cccc(F)c2)OCc2cnnn2CCCC1=O | . | . | . | . | . | 9 | . | .
O=C(NCc1ccc(C(F)(F)F)cc1)C1CC(c2ccc(C(F)(F)F)cc2)=NO1 (stereo unspecified) | 6 | -2 | -7 | 1 | 12* | 8 | 2 | 7
COC(=O)C1=C(C)N(CCCC(=O)O)C(=O)NC1c1cccc2ccccc12 (stereo unspecified) | 6 | 10 | 2 | 1 | 0 | 7 | . | .
Cc1ccc(C(=O)Nc2nc(-c3ccccn3)cs2)o1 | 2 | 8 | 6 | 1 | 0 | 7 | . | .
CC1CCCN(C(=O)COC(=O)C2CCN(S(=O)(=O)c3ccc(Cl)c(C(F)(F)F)c3)CC2)C1 (stereo unspecified) | 0 | -2 | -4 | -2 | 56* | 5 | 2 | 2
O=C(Nc1ccc(F)cc1)Nc1sccc1-c1nc2ccccc2s1 | 3 | 6 | 3 | 1 | 25* | 1 | 10* | 3
Cc1ccccc1OCC(=O)NC(=S)Nc1cccc2cc(O)ccc12 | 32 | -11 | 6 | 1 | 16* | -17 | 23* | 9
O=C(Nc1ccccc1)c1cccc(C(=O)Nc2ccccc2)n1 | 0 | -1 | 7 | 0 | -2 | 6 | . | .
O=C(Cc1cccs1)Nc1cccc(-c2nnc(-c3ccco3)o2)c1 | -1 | -1 | 10 | -1 | -3 | -16 | . | .
CCOc1ccc(Nc2oc(-c3cccs3)nc2C#N)cc1 | 2 | 0 | -2 | 1 | 18* | 12 | 5 | 10
N#C/C(=C\c1ccc(-c2ccc(F)cc2)o1)C(=O)Nc1nc(-c2cccs2)cs1 | 11 | -4 | 12 | -1 | 39* | -6 | 19* | 1
Clc1ccc(Cl)c(OCCCCNCc2ccccc2)c1 | 2 | 9 | -2 | 1 | 10* | -6 | 16* | 11
O=C(NCc1ccccc1)[C@@H]1CCCN1C(=O)[C@H]1CCCN1C(=O)c1c(F)cccc1F | . | . | . | . | . | 17 | . | .
CCCn1c(/N=C/c2c[nH]c3ccccc23)nc2ccccc21 | 10 | 0 | -4 | 0 | 11* | 3 | 1 | 5
O=[N+]([O-])c1cc(C(F)(F)F)ccc1NCCc1c[nH]c2ccc(O)cc12 | 19 | -3 | 0 | 0 | 15* | -23 | 4 | 5
O=S(=O)(CC(CN1CCOCC1)N1CCOCC1)c1ccccc1 (stereo unspecified) | -1 | -11 | 3 | 0 | 9.6* | 0 | 2 | 2
SMILES | NTR1 agonist | Granule exo inh | MC4R antag cAMP | A1 inh | MC4R ag barr | HGIII-sPLA2 inh | MC4R barr conf | MOR-DOR barr ag
COc1ccc2cc(C(=O)N3CCC(Cc4ccccc4)CC3)[nH]c2c1 | 3 | -10 | 7 | -2 | 10* | -5 | 8 | 4
O=C(Nc1ccc(C(F)(F)F)cc1-c1ccccc1)c1ccccc1 | -1 | 4 | -5 | 0 | 13* | 13 | 2 | 4
CCC(=O)N(Cc1ccco1)c1nc(-c2cc(OC)ccc2OC)cs1 | 8 | -1 | -3 | 1 | 9.7* | -2 | 9.1* | 5
COc1ccc2nc(C)cc(Nc3ccc(C)cc3)c2c1 | 2 | 7 | 7 | -1 | 0 | 7 | . | .
COc1ccc(Cl)cc1NC(=O)CC(=O)Nc1cc(Cl)ccc1OC | -1 | 4 | 3 | 0 | 4 | -65 | . | .
O=C(O)CNC(=O)C(c1ccccc1)c1ccccc1 | 0 | 0 | 4 | 1 | -1 | -1 | . | .
Cc1cc2oc(C(=O)Nc3nonc3C)c(C)c2cc1C | 1 | -8 | 18 | -3 | 14* | 7 | -2 | 5
COC(=O)C1=NN(c2ccccc2OC)C2C(=O)N(c3ccccc3OC)C(=O)C12 (stereo unspecified) | 1 | -1 | 4 | 2 | -1 | -5 | . | .
CC1(C)C(C(=O)O)N2C(=O)C(NC(=O)Cc3ccccc3)C2S1=O (stereo unspecified) | 0 | 1 | 4 | 2 | -1 | -1 | . | .
COc1ccc(OCC(=O)Nc2nonc2NC(=O)COc2ccc(OC)cc2)cc1 | 2 | 2 | 4 | -2 | -2 | -6 | . | .
Cc1cc(C)cc(NC(=O)NCC2CCN(Cc3cc(C)ccc3C)CC2)c1 | 5 | 46 | 4 | 1 | 2 | -10 | . | .
O=C(Nc1ccc(Cl)cc1Cl)NC1CCCC1 | -1 | 0 | -6 | 0 | 1 | 2 | . | .
COc1ccc(CNC(=O)[C@@H]2CC=C[C@@H]3CCN(Cc4ccc(Cl)c(Cl)c4)C(=O)[C@@H]32)cc1 | 3 | 0 | 1 | 0 | 18* | -11 | 8.8* | 3
CCOc1ccc(-c2nc3scc(-c4cccs4)c3c(=O)[nH]2)cc1 | 5 | 0 | -2 | -1 | 28* | -6 | 12* | 2
Cc1nc2ccc(F)cc2cc1C(=O)Nc1ccc(Cl)c(Cl)c1 | . | -5 | -1 | 0 | 9.9* | -1 | -2 | 6
O=C(CNCC1CCCCC1)Nc1ccc(OC(F)(F)F)cc1 | 6 | 2 | -3 | 0 | 15* | 14 | 8 | 9
CCCCCCCCCCn1c2c(c(=N)c3c1CCC3)CCC2 | 42* | 49 | -10 | -1 | 17* | -4 | 11* | 19*
COc1ccc(C(C)=O)cc1COC(=O)c1ccc2c(c1)OCCO2 | 1 | -4 | 0 | 0 | 9.8* | 0 | 4 | 2
COc1ccc(S(=O)(=O)N(CC(=O)NCc2ccncc2)c2ccc(C)cc2)cc1Br | -2 | 26 | 15 | 0 | -2 | -18 | . | .

Screens as filed in PubChem.
